Consider eight molecules from ChEMBL document CHEMBL1148136, “Induction of quinone reductase by withanolides” (J Nat Prod, 2002).

The structures appear in SMILES notation. Active and inactive are the calls of the source. The calls are words filed in the database; no cut-off is given here.

The nature of assay [1]: Growth inhibition of mouse Hepa-1c1c7 cells by crystal violet staining. The class given is cell-based. The following applies: Mus musculus, Hepa-1c1c7. The method in brief:
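Hepa 1c1c7 cells seeded at 4000 cells/mL and grown 24 h at 37 °C, then medium changed. Compounds added in 10% DMSO, serially diluted over 0.15-20 µg/mL, and exposed 48 h. Viability read by crystal violet staining at 595 nm. IC50 taken as the half-maximal inhibitory concentration of cell viability.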

The nature of assay [2]: Chemoprevention index, ratio of IC50 for mouse Hepa-1c1c7 cells to drug level required to double specific quinone reductase activity in mouse Hepa-1c1c7 cells. Type of assay: functional. The method in brief:
(§1)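 Hepa 1c1c7 cells seeded at 4000 cells/mL, grown 24 h at 37 °C under CO2, then medium changed. Compounds added in 10% DMSO, serially diluted over 0.15-20 µg/mL, and incubated a further 48 h. QR measured as NADPH-dependent, menadiol-mediated MTT reduction to formazan. Protein by crystal violet at 595 nm in duplicate plates. Specific activity expressed relative to solvent control. CD = concentration giving 2-fold activity, CQ = 4-fold. CI = IC50/CD or IC50/CQ.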

Assay [3] can be described thus: Chemoprevention index, ratio of IC50 for mouse Hepa-1c1c7 cells to drug level required to induce 4-fold increase in quinone reductase activity in mouse Hepa-1c1c7 cells. Type of assay: functional. The method in brief:
as §1

Assay [4] relates to Mus musculus. In words: Induction of quinone reductase activity in BALB/c mouse liver at 2.5 mg/0.2 ml/day administered intragastrically for 3 consecutive day. The class given is functional, organism-based. The procedure, abridged:
(§2)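 BALB/c mice, n = 3, dosed intragastrically for 3 consecutive days at 2.5 mg per mouse per day in 0.2 mL sesame oil. Quinone reductase activity was then assessed in liver, lung, colon, stomach and mammary gland tissue, and the change in activity is reported for each organ.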

Assay [5] relates to Mus musculus. The assay is described as follows: Induction of quinone reductase activity in BALB/c mouse lung at 2.5 mg/0.2 ml/day administered intragastrically for 3 consecutive day. The class given is functional, organism-based. The method in brief:
as §2

Assay [6] concerns Mus musculus. In words: Induction of quinone reductase activity in BALB/c mouse mammary gland at 2.5 mg/0.2 ml/day administered intragastrically for 3 consecutive day. The class given is functional, organism-based. The method in brief:
as §2

The subject of assay [7] is Mus musculus. The assay is described as follows: Induction of quinone reductase activity in BALB/c mouse stomach at 2.5 mg/0.2 ml/day administered intragastrically for 3 consecutive day. The class given is functional, organism-based. The procedure, abridged: as §2
Assay [8] concerns Mus musculus. In words: Induction of quinone reductase activity in BALB/c mouse colon at 2.5 mg/0.2 ml/day administered intragastrically for 3 consecutive day. The class given is functional, organism-based. The procedure, abridged: as §2

Consider `CC1=C(C)[C@H]([C@H]2O[C@@]3(O)C[C@H]4[C@@H](C[C@H]5O[C@]56CC=CC(=O)[C@]46C)[C@@H]4CC[C@@](O)([C@@H]2C)[C@]43C)OC1=O` [TRECHONOLIDE A], for which, in assay [1], the IC50 was determined as 7.74 µM. The Ratio in assay [2] is reported as 28.7; in assay [3], 6.1.
For `CC1=C(C)[C@]2(OC1=O)[C@H](O)[C@@H](C)[C@]1(O)CC[C@H]3[C@@H]4CC=C5CC=CC(=O)[C@]5(C)[C@H]4C[C@@]2(O)[C@@]31C` [JABOROSALACTONE P], the outcome in assay [4], in assay [5], in assay [6], in assay [7] and in assay [8] was inactive. Further, the IC50 in assay [1] was > 42.7 µM. The Ratio in assay [2] is listed as >57.
`CC1=C(C)C(=O)O[C@@H]([C@@H](C)[C@H]2[C@@H](O)C[C@H]3[C@@H]4C[C@H]5O[C@]56[C@@H](O)C=CC(=O)[C@]6(C)[C@H]4CC[C@]23C)C1`: the IC50 in assay [1] was found to be 0.66 µM. For the same molecule, the results for the Ratio in assay [2] and in assay [3] were >2.1 and 1.3, respectively.
In the same order, the values of `CC1=C(CO)C(=O)O[C@@H]([C@@H](C)[C@H]2CC[C@H]3[C@@H]4C[C@H]5O[C@]56CC=CC(=O)[C@]6(C)[C@H]4CC[C@]23C)C1` [JABOROSALACTONE A] are 1.83 µM, 6.3 and 2.7.
In the same order, the values of `CC(=O)O[C@H]1C=CC(=O)[C@]2(C)[C@H]3CC[C@]45C(=O)O[C@@](C)([C@H]6CC(C)=C(C)C(=O)O6)[C@H]4CC[C@H]5[C@@H]3C[C@H]3O[C@]132` are 0.57 µM, >2 and >2.
In the same order, the values of `CC1=C(C)C(=O)O[C@@H]([C@](C)(O)[C@H]2CC[C@H]3[C@@H]4[C@@H](O)C=C5[C@@H](O)C=CC(=O)[C@]5(C)[C@H]4CC[C@]23C)C1` are 1.66 µM, 3.5 and 0.62.
Regarding `CC1=C(C)[C@]2(OC1=O)C(=O)C(C)=C1CC[C@H]3[C@@H]4C[C@H]5O[C@]56CC=CC(=O)[C@]6(C)[C@H]4C[C@@]2(O)[C@]13C` [JABOROSALACTONE 1], 8.08 µM corresponded to half-maximal inhibition in assay [1] (IC50). For the same molecule, the Ratio in assay [2] was 28.9; in assay [3], 6.3.
Turning to `C[C@@H](c1ccc2c(c1)CC[C@H]1[C@H]2[C@@H]2O[C@@H]2[C@@]2(O)CC=CC(=O)[C@]12C)C1C[C@]2(C)O[C@]2(C)[C@H](O)O1` (stereo partly drawn) [NICANDRENONE], the concentration for half-maximal inhibition (IC50) in assay [1] came out at 42.9 µM. Besides, the Ratio was 4.1 in assay [2] and 1.1 in assay [3].
